Compounds with a hit are over-represented: about 1.3% of the library has one in this group of screens.
RAD52 anneal inh = blocks human RAD52 DNA annealing; hit rate 0.46% among 360,000; inhibition, % at 18.7 µM; recombinant RAD52 DNA annealing, FRET fluorescence; P43351;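 active = every replicate showing at least 50% inhibition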
S100A4 MyoIIA = blocks human S100A4 binding to myosin IIA peptide | P26447 | S100A4/TAMRA-MyoIIA peptide fluorescence polarization | inhibition, % at 10.7 µM | hit rate 0.14% among 360,000 | AID 652163;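 active = mean inhibition of at least 70% across replicates, with every replicate also reaching that level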
Target sequence (P26447 whole entry, looked up): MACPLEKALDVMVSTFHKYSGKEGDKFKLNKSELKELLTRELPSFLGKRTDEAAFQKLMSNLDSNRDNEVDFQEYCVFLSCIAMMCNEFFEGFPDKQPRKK
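Material: S100A4 monomer protein | Medium: HEPES pH 7.2 with CaCl2, KCl, NaCl, DTT, Triton | Reagent: Labelled myosin peptide probe, 5 nM | Doses: One dose per compound | Times: 5 min incubation before reading | Benchmarks: Neutral control DMSO, positive control TFP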
RAD54 branch = RAD54 (human) branch migration inhibition; Q92698; RAD54 Holliday junction branch migration, FAM/BHQ fluorescence; inhibition, % at 10.4 µM; hit rate 0.14% among 360,000;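 active = mean normalized replicate activity at least 40 and at least half of replicates scoring 40 or more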;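 also: 0% = median of neutral control wells and 100% = median of positive control wells; inhibitors cause a drop in the FAM fluorescence signal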
XiGFP reactiv = X-chromosome reactivation activator; hit rate 0.055% among 360,000; XiGFP mouse fibroblasts, % GFP-positive cells imaging, 3 d; cells co-treated with 5-aza-dC sensitizer; scaled so ellipticine positive control = 100%; AID 743238; activation, % at 7.58 µM;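 active = mean normalized replicate activation at least 10% and every replicate at or above 10%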;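 also: 0% = median of on-plate neutral control wells and 100% = ellipticine 6 µM median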
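Assay system: SV40-immortalized XiGFP fibroblast cells, line 68-5-11; buffer or medium: DMEM plus 5-aza-dC sensitizer; compound: one concentration, pinned; timing: compounds 3 days, fix/stain 15 min at room temperature; benchmarks: positive control ellipticine, 6 µM final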
CASP6 VEID inh = blocks human caspase-6 cleavage activity; hit rate 0.53% among 350,000; AID 686996; P55212; purified caspase-6, Z-VEID-R110 cleavage fluorescence; inhibition, % at 12.5 µM;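 active = mean inhibition across replicates at least about 35%, with every replicate also reaching that limit, limit read from the data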;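 also: 0% = median of neutral control wells and 100% = no fluorescence left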
Target sequence (P55212 24-179 limits assumed): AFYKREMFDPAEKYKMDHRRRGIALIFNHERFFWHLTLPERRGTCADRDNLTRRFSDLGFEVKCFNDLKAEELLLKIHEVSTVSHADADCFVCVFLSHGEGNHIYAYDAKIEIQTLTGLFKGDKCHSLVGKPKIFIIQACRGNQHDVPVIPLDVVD
Target sequence (P55212 194-293 limits assumed): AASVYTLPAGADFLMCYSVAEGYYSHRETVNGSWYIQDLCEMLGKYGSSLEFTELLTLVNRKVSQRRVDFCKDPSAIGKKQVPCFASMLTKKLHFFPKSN
MLL AF4-AF9 inh = inhibitors of human MLL-AF4/AF9 interaction. P42568. AlphaScreen, biotin-AF4 peptide binding to FLAG-AF9. inhibition, % at 10 µM. hit rate 0.47% among 350,000. AID 651704;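 active = every replicate reaching a set inhibition limit, whatever the replicate mean, cut at about 25% in these data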;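 also: 0% = plate neutral control median and 100% = total signal loss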
DNA binding = binds DNA, flagging false Rad54 inhibitor hits; Acridine orange-DNA displacement, fluorescence polarization, 20 min; hit rate 8% among 460; AC50, µM (top dose mostly 35 µM), for the others: top-dose activity change, negative = DNA binding; shares compounds with RAD54 branch;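 active = signal drop giving an AC50 within twice the top valid tested concentration of each sample, actives reach about 35 µM in these data; inactive = activity opposite to expected, plus the rest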;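 also: polarization loss reports compound binding to salmon sperm DNA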
DNA binder FP = DNA binding artifact in RAD52 counter-screen | AC50, µM | Salmon sperm DNA/acridine orange FP displacement | shares compounds with RAD52 anneal inh | hit rate 8% among 1,000;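 active = fitted half-maximal concentration for signal loss at or below twice the highest dose tested, in every separate run, actives reach about 64 µM in these data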
* marks the source's active call; other numbers are inactive results.

How did COc1ccc(-c2ccc3c(c2)[C@@H]2[C@@H](CCN2C(=O)c2ccc4c(c2)OCO4)[C@@H](CO)N3C)cc1 do in these assays?
RAD52 anneal inh: -1; S100A4 MyoIIA: -1; RAD54 branch: 6; XiGFP reactiv: 0; CASP6 VEID inh: -5; MLL AF4-AF9 inh: 3

How did CCOc1cc2c(cc1OCC)C(c1ccc(F)cc1)NCC2 (stereo not given) do in these assays?
RAD52 anneal inh: -10; S100A4 MyoIIA: -5; RAD54 branch: -1; XiGFP reactiv: 0; CASP6 VEID inh: 0

Results for CCCN(CCC)CCCNC(=S)Nc1ccc2nc(N3CCCC3)cc(C)c2c1 ?
RAD52 anneal inh: 92*; S100A4 MyoIIA: 1; RAD54 branch: 99*; XiGFP reactiv: 0; CASP6 VEID inh: -120; MLL AF4-AF9 inh: 22; DNA binding: -1%; DNA binder FP: inactive

Results for C[C@H]1CCn2cc(nn2)COCCNC1=O ?
XiGFP reactiv: 0

How did CCCCN(CC)CCCNC(=S)Nc1ccc2nc(N3CCN(C)CC3)cc(C)c2c1 do in these assays?
RAD52 anneal inh: 92*; S100A4 MyoIIA: 3; RAD54 branch: 89*; XiGFP reactiv: 0; CASP6 VEID inh: -90; MLL AF4-AF9 inh: 26*; DNA binding: 13%; DNA binder FP: inactive

What do the screens show for `COc1ccc(CCNC(=O)c2cc3c(=O)n4ccccc4nc3n(CCCN3CCOCC3)c2=N)cc1OC`?
RAD52 anneal inh: 54*; S100A4 MyoIIA: -3; RAD54 branch: inconclusive; XiGFP reactiv: 0; CASP6 VEID inh: -11; MLL AF4-AF9 inh: 4; DNA binding: 14%; DNA binder FP: inactive

Results for Cc1cccc(-c2cc(N3CCCN(C)CC3)n3nccc3n2)c1 ?
RAD52 anneal inh: 103*; S100A4 MyoIIA: 112*; RAD54 branch: inconclusive; XiGFP reactiv: 0; CASP6 VEID inh: -45; MLL AF4-AF9 inh: 30*; DNA binding: -6%; DNA binder FP: inactive

What do the screens show for `CC1CCN(Cc2c(C(=O)N/N=C/c3cc(Br)ccc3O)nnn2-c2nonc2N)CC1`?
RAD52 anneal inh: 2; S100A4 MyoIIA: 1; RAD54 branch: -1; XiGFP reactiv: 0; CASP6 VEID inh: -3; MLL AF4-AF9 inh: 1

What do the screens show for `NC(=O)CN1CCN(CCN2C(=O)c3cccc4cccc(c34)C2=O)CC1`?
RAD52 anneal inh: 47; S100A4 MyoIIA: -8; RAD54 branch: 58*; XiGFP reactiv: 1; CASP6 VEID inh: 0; MLL AF4-AF9 inh: 1; DNA binding: -2%; DNA binder FP: inactive

What do the screens show for `CN(C)CCNC(=O)c1cc2c(s1)-c1ccc(Cl)cc1SC2`?
RAD52 anneal inh: 81*; S100A4 MyoIIA: -2; RAD54 branch: 57*; XiGFP reactiv: 1; CASP6 VEID inh: -90; MLL AF4-AF9 inh: inconclusive; DNA binding: 8%; DNA binder FP: inconclusive

What do the screens show for `Cc1cc(=O)[nH]c(SCC(=O)Nc2ccc(C(=O)O)cc2)n1`?
RAD52 anneal inh: 4; S100A4 MyoIIA: -1; RAD54 branch: 0; CASP6 VEID inh: 1; MLL AF4-AF9 inh: -48

How did COc1cccc(NC(=O)N2[C@@H]3CNC[C@H]2C3c2ccc(-c3cccnc3)cc2)c1 (stereo not given in full) do in these assays?
RAD52 anneal inh: 0; S100A4 MyoIIA: 3; XiGFP reactiv: 0; CASP6 VEID inh: 0; MLL AF4-AF9 inh: 1

Results for CCN(CC)CCNC(=S)Nc1ccc2nc(N3CCN(C)CC3)cc(C)c2c1 ?
RAD52 anneal inh: 87*; S100A4 MyoIIA: 4; RAD54 branch: 85*; XiGFP reactiv: 0; CASP6 VEID inh: -52; MLL AF4-AF9 inh: 7; DNA binding: -14%; DNA binder FP: inactive

Screening data as filed in PubChem BioAssay.
